Bioassay records as filed in PubChem BioAssay.
Only some compounds are listed: those with a hit (about 1.9% of all), similar ones and a draw of the others.
Rce1 inhib: blocks yeast Ras-converting enzyme | calls only | Q03530 | hit rate 0.27% among 290,000 | yeast membranes, quenched prenylated peptide cleavage fluorescence;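 active = fall in fluorescence gain of 50% or more versus controls, with final raw signal at or below 3038400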;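 also: plate controls were neutral control wells for no effect and wells lacking membranes for full effect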
Target sequence (Q03530 whole entry, looked up): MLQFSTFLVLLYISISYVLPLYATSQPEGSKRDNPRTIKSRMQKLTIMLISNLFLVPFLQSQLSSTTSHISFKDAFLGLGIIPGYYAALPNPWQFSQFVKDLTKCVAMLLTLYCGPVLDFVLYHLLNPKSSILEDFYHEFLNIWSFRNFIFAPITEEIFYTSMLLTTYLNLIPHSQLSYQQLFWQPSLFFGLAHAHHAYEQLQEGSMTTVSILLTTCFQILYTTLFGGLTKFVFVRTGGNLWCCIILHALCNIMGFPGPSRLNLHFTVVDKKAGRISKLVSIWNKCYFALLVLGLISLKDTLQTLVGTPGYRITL
Yeast superoxide: caloric restriction mimetics inhibiting age-related superoxide in yeast; hit rate 0.18% among 330,000; superoxide response (% of plate mean), % at 10 µM; S. cerevisiae aged cells, superoxide DHE fluorescence; stronger effect = lower value; AID 2690;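 active = superoxide response under a set limit, about three screen SD below normal, cut at about 65% in these data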;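 also: yeast aged for seven days with compound at 30 °C before DHE staining; 100% = average MFI of all compound-treated wells on the plate with controls excluded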
MIN6 prolif-1: induces beta-cell replication in MIN6 cells | proliferation, % at 10 µM | MIN6 cells proliferation, ATPlite luminescence, 48 h; cells starved in 0.2% serum; 100% = growth in 10% serum | hit rate 0.29% among 330,000;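 active = compounds whose signal lies at least 3.5 SD above the mean of all wells on their plate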;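 also: 0% = DMSO-treated cells in low-serum medium and 100% = 10% serum control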
T cell HTS: T cell immune modulation candidate | 2C CD8+ T cell-vesicle binding, flow cytometry; stronger effect = lower value | response (vesicle binding), % at 7 µM | hit rate 0.068% among 330,000;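 active = response, share of CD8 T cells binding vesicles, and their 90th percentile fluorescence all below set limits, cut at about 80% in these data, passing the limit was not always enough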;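 also: values below 100% mean blocked vesicle binding to the CD8+ T cells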
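material = purified 2C TCR transgenic mouse naive CD8+ T cells | controls = Unloaded micro-vesicles (low), QL9 vesicles with 0.7% DMSO (high) | detection = cytometric PE anti-B7-1 and Alexa647 anti-CD8 signals after 1% paraformaldehyde fixation | incubation = binding step 1.5 h, 37 °C, antibody labelling 20 min, ice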
proKLK7 act: activators of human kallikrein-7 zymogen. P49862. purified proKLK7, EDANS-DABCYL substrate fluorescence; 100% is mature enzyme control, 0% vehicle. activation, % at 7 µM. hit rate 0.9% among 370,000;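 active = activation above the mean of all tested compounds plus 3 SD, computed per campaign excluding outliers beyond control limits, cut at about 13% in these data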
Target sequence (P49862 whole entry, looked up): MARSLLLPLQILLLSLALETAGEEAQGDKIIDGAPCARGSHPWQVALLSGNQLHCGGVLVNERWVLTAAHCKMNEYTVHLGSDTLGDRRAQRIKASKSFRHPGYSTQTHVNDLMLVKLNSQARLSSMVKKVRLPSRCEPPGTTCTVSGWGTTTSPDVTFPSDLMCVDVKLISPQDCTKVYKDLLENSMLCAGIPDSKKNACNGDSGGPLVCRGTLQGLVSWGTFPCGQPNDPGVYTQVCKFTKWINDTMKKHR
V-ATPase pHluor: alters yeast V-ATPase proton transport | S. cerevisiae, pHLuorin cytosolic pH fluorescence | response, % at 10 µM | hit rate 0.37% among 350,000 | AID 504577; in the data active = response mostly above about 7.3%, no sharp cut-off; inactive = mostly below about 5.4%; also: actives read high
MIN6 prolif-2: MIN6 beta-cell replication induction, confirmed; 920 tested, under 10 active; shares compounds with MIN6 prolif-1; proliferation increase, % at 50 µM; AID 463095; MIN6 beta-cell proliferation, ATPlite luminescence, 48 h; cells kept in 0.2% serum; scaled between 0.2% and 10% serum;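 active = proliferation increase above 40% at any of the four tested concentrations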
Active calls of the source: *; i = inactive; / = no result given; + = active, no number; ! = not active in a repeat.

SMILES | Rce1 inhib | Yeast superoxide | MIN6 prolif-1 | T cell HTS | proKLK7 act | V-ATPase pHluor | MIN6 prolif-2
CCOC(=O)C1=C(COC(=O)/C=C/c2ccccc2F)NC(=O)NC1C (configuration not stated) | i | 97 | 12* | 614 | 0 | -3 | -2
O=C(Cc1ccccc1)N1CCC(Oc2cccnc2)CC1 | / | / | / | / | 0 | / | /
CC(C)c1nc(CN2CCCCC2)cc(=O)[nH]1 | i | 105 | 8.9* | 144 | 0 | 1 | 0
O=C(NCc1ccc(Cl)cc1)c1cc(=O)[nH]c2ccccc12 | i | 96 | 1 | 444 | 0 | -2 | /
CC1CCN(C(=O)CCc2ccc(S(=O)(=O)NC(C)(C)C)cc2)CC1 | i | 103 | 7.5* | 423 | 0 | 5 | -2
COc1ccc(CNS(=O)(=O)c2ccccc2Br)c(OC)c1 | / | / | / | / | 1 | / | /
COc1cccc(C(=O)Nc2ccc3c(c2)C(=O)NC3=O)c1 | i | 87 | 9.1* | 770 | -7 | -3 | 0
CCC(C)C(=O)OCC1(c2ccc(C)cc2OC(=O)C(C)C)CO1 (configuration not stated) | / | 101 | -3 | 149 | 0 | -1 | /
O=C(CN1CCCC1)Nc1cc(C(F)(F)F)ccc1Cl | i | 96 | -1 | 358 | -1 | 0 | /
O=C(CNC(=O)c1ccccc1Cl)Nc1ccc(F)cc1 | i | 82 | 7.0* | 245 | 1 | -3 | -1
FC(F)(F)c1nc2nncn2c2c1CCCCC2 | i | 82 | 7.4* | 436 | 4 | -3 | -3
CCC(C)Sc1nc2c(cnn2-c2ccc(C)cc2)c(=O)[nH]1 (configuration not stated) | i | 95 | 9.6* | 543 | 0 | -2 | 8
COc1ccc(C(=O)NCCNC(C)=O)cc1S(=O)(=O)NCc1ccc(Cl)cc1 | i | 101 | -4 | 296 | -1 | -1 | /
CCOc1ccc(NC(=O)CSc2nncc(=O)n2N)cc1 | i | 75 | 0 | 392 | 0 | 4 | /
CC(C)CC(=O)C(=O)O | / | 94 | 1 | 443 | 0 | 2 | /
COCCN1Cc2cc(C(=O)OC)c3c(c2C1=O)c1cc(OC)ccc1n3S(=O)(=O)c1ccc(F)cc1 | / | / | / | / | -2 | / | /
c1ccc(N2[C@@H]3c4ccccc4C[C@H]2c2ccccc23)cc1 | / | / | / | / | 1 | / | /
COc1cccc(CN2CC(C(=O)NCC3CCOCC3)CCC2=O)c1 (configuration not stated) | i | 126 | 4 | 347 | 1 | -1 | /
CCCN1Cc2cccc(C(=O)Nc3ccc4c(c3)OCO4)c2C1=O | i | 96 | 11* | 606 | 0 | 5 | 0
CC(C)C(=O)N[C@H]1[C@H](O)CCC[C@]12C(=O)N(Cc1ccccc1)c1ccccc12 | / | / | / | / | 0 | / | /
COC(=O)C1=C(C)NC(C)=C([N+](=O)[O-])C1c1ccccc1C(F)(F)F (configuration not stated) | i | 104 | 14*! | 979 | 1 | -1 | -6
CNC(=S)N(CCc1c(C)[nH]c2ccc(C)cc12)Cc1cccnc1 | i | 99 | 13* | 335 | 0 | -5 | -4
COCCn1c(SCC(=O)Nc2ccccc2OC)nnc1-c1ccco1 | i | 94 | 0 | 218 | -1 | -2 | /
COC(=O)c1ccc(CO/N=C/c2ccc(OC)cc2OC)cc1 | i | 90 | 8.0* | 196 | 0 | 0 | 0
CCc1cc(=O)oc2cc(C)cc(OCC(=O)NC(Cc3ccc(Cl)cc3)C(=O)O)c12 (configuration not stated) | i | 105 | 7 | 330 | 9 | -2 | /
SMILES | Rce1 inhib | Yeast superoxide | MIN6 prolif-1 | T cell HTS | proKLK7 act | V-ATPase pHluor | MIN6 prolif-2
CCCC(=O)N(CCN(C(=O)CCC)c1ccccc1)c1ccccc1 | i | 118 | 8.8* | 156 | 0 | 0 | -3
Cc1ccc(OCCNC(=O)CNC(=O)c2ccc3c(c2)OCO3)cc1 | i | 108 | 11* | 557 | 0 | -1 | -4
Cc1cccc(NC(=O)C2CCN(C(=O)[C@@H]3Cc4ccccc4CN3)CC2)c1 | i | 99 | 5.2* | 215 | 0 | 5 | -4
CCc1cccc(C)c1NC(=O)CSc1nc2ccc(N3C(=O)c4ccccc4C3=O)cc2s1 | i | 104 | -1 | 447 | 0 | 3 | /
CCc1ccccc1NNC(=O)c1snnc1C | i | 111 | -4 | 52* | 0 | 0 | /
CC12CCCCN1CCCc1c2[nH]c2ccccc12 (configuration not stated) | i | 93 | 5.5* | 621 | 0 | -2 | -6
COC(=O)C[C@@H]1CC[C@@H]2[C@@H](COc3ccc(NC(=O)Nc4ccccc4)cc3C(=O)N2C)O1 | / | / | / | / | 0 | / | /
Cc1c2c(nc3c(C(=O)NC4CCCC4)cnn13)CCCC2 | i | 111 | 0 | 205 | 0 | -3 | /
COc1cc(C(=O)NNC(=O)c2cc(-c3ccccc3)n[nH]2)cc(OC)c1C | / | 97 | -2 | 288 | -1 | -2 | /
C[C@@H]1CN([C@@H](C)CO)C(=O)c2cc(Br)cnc2O[C@@H]1CN(C)Cc1ccccn1 | / | / | / | / | 0 | / | /
COc1ccccc1N(C(=O)c1ccco1)C(C(=O)NC1CCCC1)c1cccs1 (configuration not stated) | i | 96 | 0.0* | 251 | 0 | -4 | -1
CCOC(=O)C(CC)Sc1nc2c(c(=O)[nH]c(=O)n2C)n1C/C=C(/C)Cl (configuration not stated) | i | 106 | 5.4* | 233 | 0 | 0 | -6
CCc1c(-c2cccc(OC)c2)ncn1CCc1ccccc1OC | / | / | / | / | 0 | / | /
Cc1cccc(NS(=O)(=O)c2ccc(NC(=O)N3CCCCC3)cc2)c1 | i | 105 | 0 | 384 | 0 | -1 | /
CCC(C)Oc1cccc(OCCCCN2C(=O)NC(C)(C)C2=O)c1 (configuration not stated) | i | 119 | -1 | 461 | 0 | 0 | /
CCSc1nc(N)c(C#N)c(-c2ccco2)c1C#N | i | 104 | 14* | 779 | 1 | -6 | 5
CC(C)=CCOc1ccc2c(C)c(CC(=O)N3C[C@H]4C[C@@H](C3)c3cccc(=O)n3C4)c(=O)oc2c1C | / | 97 | -1 | 290 | -16 | -4 | /
CCN(C(=O)[C@H]1CC(=O)O[C@@H]1c1ccccc1)c1ccccc1 | / | / | / | / | 0 | / | /
Cc1cccn2c(=O)c3cc(C(=O)NCCc4ccccc4)sc3nc12 | i | 122 | 7.4* | 322 | 2 | 2 | 0
COc1ccccc1N1CCN(C(=O)c2cc3c(=O)n4ccccc4nc3s2)CC1 | / | 101 | 13* | 267 | 7 | 0 | 3
